*1 amine or outer side, *2 acyl side, *3 side chain or, on linkers, in order; H or OH if unused. Where a SMILES comes first, the peptide text is derived from it. Side-chain parts run from the residue outwards. [ ]: non-standard residue; d: D form. The star is where a group is joined. X2 = CC[C@H](C)[C@H](NC[C@H](CCCCN)N*)C(=O)N[C@@H](CCCN=C(N)N)C(=O)N1CCC[C@H]1C(=O)N[C@@H](CCCCN)C(N)=O; N(2-aminoethyl)Phe = O=C([C@H](Cc1ccccc1)N(CCN[*:3])[*:1])[*:2]; X4 = CC(C)C[C@@H](CN([C@@H](CCCN=C(N)N)C(=O)[*:2])[*:1])N[*:3]; X5 = NCCCC[C@@H](CN([C@@H](CCCN=C(N)N)C(=O)[*:2])[*:1])N[*:3]; X1 = CC(C)C[C@@H](C(=O)[*:2])N(C[C@H](Cc1ccccc1)N[*:3])[*:1]
Legend:
[1] = molecular target: Kappa-type opioid receptor (Cavia porcellus, UniProt P41144); test: Binding affinity against Opioid receptor kappa 1 of Guinea pig brain homogenate using [3H]U-69593; assay type: tissue-based
Mu-type opioid receptor = Mu-type opioid receptor (Cavia porcellus, UniProt P97266); test: Binding affinity against Opioid receptor mu 1 from Guinea pig brain homogenate using [3H]DAMGO; assay type: tissue-based
Cavia porcellus [2] = species: Cavia porcellus; test: Binding affinity against smooth muscle tissue of Guinea pig ileum; assay type: functional
How it was run: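 Longitudinal muscle–myenteric plexus strips from male Hartley guinea pigs (250–500 g) in oxygenated Krebs buffer at 37 °C under 1 g tension. Transmural stimulation at 0.1 Hz, 0.4 ms, supramaximal voltage, with no peptidase inhibitors. Cumulative agonist doses every 3 min; % inhibition of contraction height measured. IC50 from a Hill-equation fit of mean data from 2–4 tissues.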

[3] = molecular target: Kappa-type opioid receptor (Cavia porcellus) (UniProt P41144); test: Ratio of IC50 for central and peripheral kappa opioid receptor binding in guinea pig
Cavia porcellus [4] = species: Cavia porcellus; test: Selectivity as ratio of IC50 for mu and kappa opioid receptors
[5] = Selectivity as ratio of IC50 for delta and mu opioid receptors; conditions: Cavia porcellus

Chain of Mu-type opioid receptor (P97266 whole entry): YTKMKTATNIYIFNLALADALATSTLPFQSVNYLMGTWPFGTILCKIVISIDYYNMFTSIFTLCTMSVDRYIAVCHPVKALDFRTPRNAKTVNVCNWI
Chain of Kappa-type opioid receptor (Cavia porcellus) (P41144 whole entry): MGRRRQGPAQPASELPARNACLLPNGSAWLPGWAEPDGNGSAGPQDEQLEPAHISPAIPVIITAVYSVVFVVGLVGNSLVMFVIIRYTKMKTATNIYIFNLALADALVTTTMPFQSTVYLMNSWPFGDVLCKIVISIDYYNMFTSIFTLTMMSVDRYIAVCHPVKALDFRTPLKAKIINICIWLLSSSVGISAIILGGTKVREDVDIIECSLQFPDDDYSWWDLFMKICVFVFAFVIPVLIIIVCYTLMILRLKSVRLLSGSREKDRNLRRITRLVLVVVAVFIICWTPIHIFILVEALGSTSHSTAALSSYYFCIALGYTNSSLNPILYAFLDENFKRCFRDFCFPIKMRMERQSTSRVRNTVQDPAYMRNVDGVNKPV
Chain of Kappa-type opioid receptor (P41144 whole entry): as above

Row | Structure (SMILES) | IC50 [1] | IC50 (Mu-type opioid receptor) | IC50 (Cavia porcellus [2]) | Ratio [3] | Selectivity (Cavia porcellus [4]) | Selectivity [5]
1 | CC[C@H](C)[C@H](NC(=O)[C@H](CCCN=C(N)N)NC[C@H](CCCCN)NC(=O)[C@H](CC(C)C)NC(=O)[C@H](Cc1ccccc1)NC(=O)CNC(=O)CNC(=O)[C@@H](N)Cc1ccc(O)cc1)C(=O)N[C@@H](CCCN=C(N)N)C(=O)N1CCC[C@H]1C(=O)N[C@@H](CCCCN)C(N)=O | 0.9 nM | 9 nM | 70.6 nM |  |  | 
2 | CC[C@H](C)[C@H](NC(=O)[C@H](CCCN=C(N)N)NC(=O)[C@H](CCCN=C(N)N)NC(=O)[C@H](CC(C)C)NC(=O)[C@H](Cc1ccccc1)NC(=O)CNC(=O)CNC[C@@H](N)Cc1ccc(O)cc1)C(=O)N[C@@H](CCCN=C(N)N)C(=O)N1CCC[C@H]1C(=O)N[C@@H](CCCCN)C(N)=O | 8 nM | 96 nM | 308 nM | 38.5 | 12 | 25
3 | CC[C@H](C)[C@H](NC(=O)[C@H](CCCN=C(N)N)NC(=O)[C@H](CCCN=C(N)N)NC(=O)[C@H](CC(C)C)NC(=O)[C@H](Cc1ccccc1)NCCNC(=O)CNC(=O)[C@@H](N)Cc1ccc(O)cc1)C(=O)N[C@@H](CCCN=C(N)N)C(=O)N1CCC[C@H]1C(=O)N[C@@H](CCCCN)C(N)=O (H-[N(2-aminoethyl)Phe]([Gly-Tyr])LRRIRPK-NH2) | 17 nM | 1040 nM | 20.5 nM |  |  | 
4 | CC[C@H](C)[C@H](NC(=O)[C@H](CCCN=C(N)N)NC(=O)[C@H](CCCN=C(N)N)NC(=O)[C@H](CC(C)C)NC(=O)[C@H](Cc1ccccc1)NC(=O)CNC(=O)CNC(=O)[C@@H](N)Cc1ccc(O)cc1)C(=O)N[C@@H](CCCCN)CN1CCC[C@H]1C(=O)N[C@@H](CCCCN)C(N)=O | 0.24 nM | 5.2 nM | 2.1 nM |  |  | 
5 | CC[C@H](C)[C@H](NC[C@H](CCCCN)NC(=O)[C@H](CCCN=C(N)N)NC(=O)[C@H](CC(C)C)NC(=O)[C@H](Cc1ccccc1)NC(=O)CNC(=O)CNC(=O)[C@@H](N)Cc1ccc(O)cc1)C(=O)N[C@@H](CCCN=C(N)N)C(=O)N1CCC[C@H]1C(=O)N[C@@H](CCCCN)C(N)=O (H-YGGFLR-X2) | 0.16 nM | 9.2 nM | 2.8 nM |  |  | 
6 | CC[C@H](C)[C@H](NC(=O)[C@H](CCCN=C(N)N)NC(=O)[C@H](CCCN=C(N)N)NC(=O)[C@H](CC(C)C)NC[C@H](Cc1ccccc1)NC(=O)CNC(=O)CNC(=O)[C@@H](N)Cc1ccc(O)cc1)C(=O)N[C@@H](CCCN=C(N)N)C(=O)N1CCC[C@H]1C(=O)N[C@@H](CCCCN)C(N)=O (H-[X1]([Gly-Gly-Tyr])RRIRPK-NH2) | 0.55 nM | 12 nM | 16.6 nM |  |  | 
7 | CC[C@H](C)[C@@H](CN[C@@H](CCCN=C(N)N)C(=O)N1CCC[C@H]1C(=O)N[C@@H](CCCCN)C(N)=O)NC(=O)[C@H](CCCN=C(N)N)NC(=O)[C@H](CCCN=C(N)N)NC(=O)[C@H](CC(C)C)NC(=O)[C@H](Cc1ccccc1)NC(=O)CNC(=O)CNC(=O)[C@@H](N)Cc1ccc(O)cc1 | 0.36 nM | 4 nM | 3.7 nM |  |  | 
8 | CC[C@H](C)[C@H](NC(=O)[C@H](CCCN=C(N)N)NC(=O)[C@H](CCCN=C(N)N)NC[C@H](CC(C)C)NC(=O)[C@H](Cc1ccccc1)NC(=O)CNC(=O)CNC(=O)[C@@H](N)Cc1ccc(O)cc1)C(=O)N[C@@H](CCCN=C(N)N)C(=O)N1CCC[C@H]1C(=O)N[C@@H](CCCCN)C(N)=O (H-[X4]([Phe-Gly-Gly-Tyr])RIRPK-NH2) | 0.61 nM | 0.64 nM | 21 nM | 30.4 | 1 | 52
9 | CC[C@H](C)[C@H](NC(=O)[C@H](CCCN=C(N)N)NC(=O)[C@H](CCCN=C(N)N)NC[C@H](CCCCN)NC(=O)[C@H](Cc1ccccc1)NC(=O)CNC(=O)CNC(=O)[C@@H](N)Cc1ccc(O)cc1)C(=O)N[C@@H](CCCN=C(N)N)C(=O)N1CCC[C@H]1C(=O)N[C@@H](CCCCN)C(N)=O (H-[X5]([Phe-Gly-Gly-Tyr])RIRPK-NH2) |  |  |  | 78.4 |  | 59

Source: ChEMBL document CHEMBL1128535, “Synthesis using a Fmoc-based strategy and biological activities of some reduced peptide bond pseudopeptide analogues of dynorphin A1” (J Med Chem, 1995)
